Assay results taken from ChEMBL document CHEMBL1275392, “Assessment of chemoselective neoglycosylation methods using chlorambucil as a model” (2010).

Assays:
[1] = system: SK-OV-3; assay: Growth inhibition of human SKOV3 cells after 7 days by celltiter-glo assay; format: functional; details: SK-OV-3, 168 h
[2] = system: NCI-H460; assay: Growth inhibition of human NCI-H460 cells after 7 days by celltiter-glo assay; format: functional; details: NCI-H460, 168 h
[3] = Growth inhibition of human p53 deficient Hep3B cells after 7 days by celltiter-glo assay; format: functional, Hep 3B2; details: 168 h
How it was run: (§1)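 Cells seeded at 500 per well in 384-well plates. Compounds came from 30 mM DMSO stocks, serially diluted and tested in quadruplicate. Incubation was 7 d at 37 °C under 5% CO2. Calcein AM (10 μM) and EthD-1 were added, followed by a fluorescence read. CellTiter-Glo lysis was then done for 10 min at room temperature, with a luminescence read. GI50 came from curve fitting.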

[4] = system: A549; assay: Growth inhibition of human A549 cells expressing p53 after 7 days by celltiter-glo assay; format: functional; details: A549, 168 h
[5] = system: DU-145; assay: Growth inhibition of human DU145 cells after 7 days by celltiter-glo assay; format: functional; details: DU-145, 168 h
[6] = system: SF-268; assay: Growth inhibition of human SF268 cells after 7 days by celltiter-glo assay; format: functional; details: SF-268, 168 h
[7] = system: HCT-15; assay: Growth inhibition of human HCT15 cells after 7 days by celltiter-glo assay; format: functional; details: HCT-15, 168 h
[8] = system: HT-29; assay: Growth inhibition of human HT-29 cells after 7 days by celltiter-glo assay; format: functional; details: HT-29, 168 h
[9] = Growth inhibition of human p53 deficient H1299 cells after 7 days by celltiter-glo assay; format: functional; details: NCI-H1299, 168 h; how it was run: as §1
[10] = system: MCF7; assay: Growth inhibition of human MCF7 cells after 7 days by celltiter-glo assay; format: functional; details: MCF7, 168 h

Compound | GI50 [1] [µM] | GI50 [2] [µM] | GI50 [3] [µM] | GI50 [4] [µM] | GI50 [5] [µM] | GI50 [6] [µM] | GI50 [7] [µM] | GI50 [8] [µM] | GI50 [9] [µM] | GI50 [10] [µM]
CON(CCCc1ccc(N(CCCl)CCCl)cc1)C1O[C@H](CN)[C@@H](O)[C@H](O)[C@H]1O (stereo not given in full) | 2.2 | 5 | 3.5 | 3.7 | 2.8 | 2.2 | 1.3 | 2.5 | 1.1 | 3.7
CON(CCCc1ccc(N(CCCl)CCCl)cc1)[C@H]1O[C@H](CO)[C@H](O)[C@H](O)[C@@H]1O | 2 | 5 | 2.4 | 2.6 | 3.3 | 1.7 | 2.2 | 1.8 | 3 | 1.5
CON(CCCc1ccc(N(CCCl)CCCl)cc1)[C@@H]1O[C@H](CO)[C@@H](O)[C@H](F)[C@H]1O | 2.2 | 7.1 | 3.2 | 3 | 4.1 | 2.2 | 1.2 | 2.6 | 1.3 | 7
CON(CCCc1ccc(N(CCCl)CCCl)cc1)[C@H]1C[C@@H](O)[C@H](O)[C@@H](C)O1 | 3.2 | 5.7 | 3.8 | 3.1 | 5.5 | 2.3 | 2.5 | 3.2 | 4.8 | 3.1
CON(CCCc1ccc(N(CCCl)CCCl)cc1)[C@@H]1OC[C@@H](O)[C@H]1O | 2.6 | 7.8 | 4.1 | 3.1 | 5 | 2.4 | 0.77 | 1.6 | 1.1 | 8
CON(CCCc1ccc(N(CCCl)CCCl)cc1)C1O[C@H](CO)[C@@H](O[C@@H]2O[C@H](CO)[C@@H](O)[C@H](O)[C@H]2O)[C@H](O)[C@H]1O (stereo not given in full) | 1.8 | 3.8 | 1.2 | 1.6 | 1.8 | 1.5 | 2.3 | 1.9 | 1.8 | 1.7
CON(CCCc1ccc(N(CCCl)CCCl)cc1)C1C[C@H](O)[C@H](O)[C@@H](C)O1 (stereo not given in full) | 3 | 6.5 | 3.2 | 2.7 | 4.3 | 2.8 | 1.3 | 2.1 | 1.1 | 6.3
CON(CCCc1ccc(N(CCCl)CCCl)cc1)C1O[C@@H](CO)[C@@H](O)[C@@H](O)[C@@H]1O (stereo not given in full) | 4.1 | 10.4 | 3.8 | 4.8 | 5.5 | 2 | 2.3 | 3.7 | 1.4 | 1.3
CON(CCCc1ccc(N(CCCl)CCCl)cc1)C1O[C@H](CO)[C@@H](O)[C@H](O)[C@@H]1NC(C)=O (stereo not given in full) | 10.1 | 33.3 | 9.8 | 21 | 16 | 3.4 | 22 | 8.7 | 2.7 | 9
CON(CCCc1ccc(N(CCCl)CCCl)cc1)C1O[C@@H](C)[C@H](OC(C)=O)[C@@H](OC(C)=O)[C@H]1OC(C)=O (stereo not given in full) | 3.9 | 7.8 | 4.6 | 3.5 | 4.5 | 3 | 3.7 | 4.3 | 5 | 3.2
CON(CCCc1ccc(N(CCCl)CCCl)cc1)[C@@H]1O[C@H](CCl)[C@@H](O)[C@H](O)[C@H]1O | 2.1 | 5.8 | 3.2 | 3 | 3.7 | 2.1 | 1.2 | 2.1 | 1.3 | 4.9
CON(CCCc1ccc(N(CCCl)CCCl)cc1)[C@H]1OC[C@H](O)[C@@H](O)[C@@H]1O | 2.4 | 2.9 | 1.6 | 2.2 | 2.2 | 1.5 | 0.83 | 1.5 | 0.93 | 1.2
CON(CCCc1ccc(N(CCCl)CCCl)cc1)[C@@H]1O[C@H](C)[C@@H](O)[C@H](O)[C@H]1O | 2.9 | 8.5 | 4.4 | 4.6 | 4.9 | 2.9 | 1.1 | 2.2 | 1.8 | 5.8
CON(CCCc1ccc(N(CCCl)CCCl)cc1)C1OC[C@H](O)[C@H](O)[C@H]1O (stereo not given in full) | 2.2 | 6.1 | 1.9 | 2.3 | 3.6 | 1.9 | 1 | 1.9 | 0.84 | 5.4
O=C(O)CCCc1ccc(N(CCCl)CCCl)cc1 [CHLORAMBUCIL] | 5.5 | 11 | 5.1 | 6.1 | 9.4 | 5.4 | 8.1 | 5 | 4.9 | 8.2
CON(CCCc1ccc(N(CCCl)CCCl)cc1)C1O[C@@H](CO)[C@H](O)[C@H](O)[C@H]1O (stereo not given in full) | 2.5 | 7.9 | 2 | 3.1 | 4.1 | 2.3 | 1.4 | 2.1 | 1.3 | 7.9
CON(CCCc1ccc(N(CCCl)CCCl)cc1)C1O[C@H](C(=O)O)[C@H](O)[C@H](O)[C@H]1NC(C)=O (stereo not given in full) | 11 | 42 | 11.8 | 22 | 16.7 | 4.2 | 19.1 | 12 | 3.8 | 4.4
CON(CCCc1ccc(N(CCCl)CCCl)cc1)C1C[C@@H](O)[C@@H](O)CO1 (stereo not given in full) | 2.2 | 5.2 | 2.5 | 2.5 | 3.3 | 2 | 2.2 | 2.3 | 3.9 | 1.3
CON(CCCc1ccc(N(CCCl)CCCl)cc1)[C@@H]1O[C@H](CO[C@@H]2O[C@H](CO)[C@H](O)[C@H](O)[C@H]2O)[C@@H](O)[C@H](O)[C@H]1O | 27 | 45.5 | 29 | 40 | 36 | 16.3 | 20 | 27.4 | 17.8 | 21
CON(CCCc1ccc(N(CCCl)CCCl)cc1)[C@@H]1O[C@H](C(=O)O)[C@@H](O)[C@H](O)[C@H]1O | 3.1 | 9.1 | 4.9 | 5.5 | 3.9 | 1.6 | 1.03 | 3.2 | 0.99 | 6
CON(CCCc1ccc(N(CCCl)CCCl)cc1)[C@@H]1OC[C@@H](O)[C@H](O)[C@H]1O | 2.2 | 4.5 | 1.5 | 2.3 | 2.3 | 1.4 | 0.9 | 1.6 | 0.83 | 0.91
CON(CCCc1ccc(N(CCCl)CCCl)cc1)C1O[C@@H](CO)[C@H](O)[C@@H](O)[C@H]1O (stereo not given in full) | 2.9 | 9.8 | 3.7 | 4.1 | 4.9 | 2 | 2.2 | 3.4 | 1.2 | 2.2
CON(CCCc1ccc(N(CCCl)CCCl)cc1)C1O[C@H](CO)[C@@H](O)[C@@H](O)[C@H]1O (stereo not given in full) | 3 | 9.5 | 4.4 | 3.4 | 5.8 | 3.1 | 0.97 | 0.6 | 0.53 | 9.3
CON(CCCc1ccc(N(CCCl)CCCl)cc1)C1O[C@H](CO)[C@@H](O)[C@@H](O)[C@@H]1O (stereo not given in full) | 1.9 | 6.6 | 1.7 | 2.4 | 4.1 | 1.9 | 1.4 | 1.6 | 0.91 | 6.5
CON(CCCc1ccc(N(CCCl)CCCl)cc1)C1O[C@H](CO)[C@@H](O)[C@H](O)[C@@H]1O (stereo not given in full) | 2.3 | 7.8 | 3.2 | 3.5 | 5.1 | 1.8 | 1.9 | 2.6 | 1.01 | 1.9
CON(CCCc1ccc(N(CCCl)CCCl)cc1)C1OC[C@@H](O)[C@@H](O)[C@@H]1O (stereo not given in full) | 2 | 5 | 1.6 | 2 | 3.3 | 1.8 | 0.9 | 1.5 | 0.73 | 4.6
